{"source": "paper PMC7580710", "about": "(Pharmacology Research & Perspectives, 2020)", "key": {"[1]": {"assay": "Plasma pharmacokinetics after intravenous", "type": "in vivo, Sprague Dawley rats", "conditions": "rat, 2.5 mg i.v., plasma sampled for 3 days", "summary_of_the_method": "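Adult male Sprague Dawley rats (350-400 g) under isoflurane (5% induction, 1%-3% maintenance) got one internal jugular injection. Blood was taken by terminal cardiac puncture from 0 to 72 h (N = 3 per time) and plasma separated cold. Levels were measured in duplicate by LC-MS/MS after protein precipitation with analog internal standard (curve 1.0-500 ng/mL). Data were fitted with a three-compartment naïve-pooled model, extended least-squares, variance-weighted.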"}, "[2]": {"assay": "Urinary excretion", "type": "in vivo, Sprague Dawley rats", "conditions": "rat, i.v., urine from bladder"}, "[3]": {"conditions": "cited from earlier work"}, "[4]": {"conditions": "3 hours, or 1, 2, 3, and 7 days after injection; cited from earlier work"}}, "note": "Peptide text beside a SMILES is read from it. * marks the point of attachment. Lauroyl = CCCCCCCCCCCC(=O)*", "data": [{"compound": "CCCCCCCCCCCC(=O)NCCCC[C@H](NC(=O)[C@@H](NC(=O)[C@@H](NC(=O)[C@H](C)NC(=O)[C@H](C)NC(=O)[C@H](CCCCN)NC(=O)[C@H](CCCCN)NC(=O)[C@H](CS)NC(=O)[C@H](CCCCN)NC(=O)[C@@H]1CCCN1C(=O)[C@H](CC(C)C)NC(=O)[C@@H](NC(=O)[C@H](Cc1c[nH]c2ccccc12)NC(=O)[C@H](CC(C)C)NC(=O)[C@@H](N)CCCCN)C(C)C)C(C)C)C(C)C)C(N)=O", "note": "[collagen‐targeted PA] (H-KLWVLPKCKKAAVVK(Lauroyl)-NH2)", "values": [{"measurement": "observed terminal half-life (not to be interpreted as elimination half-life)", "setting": "[1]", "value": 42.6, "unit": "h"}, {"measurement": "presence of the target peptide in urine by LC-MS/MS", "setting": "[2]", "value": "did not show the presence of the target peptide"}, {"measurement": "CAC for this fiber", "setting": "[3]", "value": "below 1 µM"}, {"measurement": "critical aggregation concentration (CAC)", "setting": "[3]; collagen-targeted PA with Alexa Fluor 546, nanofibers at neutral pH", "value": "< 300", "unit": "nM"}, {"measurement": "liver function profiles, coagulation panel, or chemistry panel", "setting": "[4]", "value": "no change"}]}]}
